# SKN-1 block: inhibitors of C. elegans SKN-1. inhibition, % at 21.8 µM. C. elegans VP596 Pgst-4::GFP/RFP ratio, acrylamide-induced, 24 h. actives 0.49% (n = 360,000);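 active = interference check ratio from 0.5 to 1.5 plus GFP to RFP signal ratio inhibition reaching or exceeding a fixed threshold, cut at about 30% in these data, passing the limit was not always enough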
# TLR9-MyD88 inh: blocks human TLR9 binding to MyD88. CHO BLA complementation TLR9-MyD88, CCF4 FRET ratio. inhibition, % at 4.98 µM. actives 0.21% (n = 340,000);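 active = inhibition above the mean over all tested compounds plus 3 SD, cut at about 21% in these data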;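 also: 0% = DMSO only wells and 100% = clavulanate BLA inhibitor control wells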
# TLR4 MyD88 comp: TLR4-MyD88 interaction inhibition in cells; O00206+Q99836; HeLa CL3-4 TLR4/MyD88 BLA complementation, FRET ratio; inhibition, % at 8.4 µM; actives 0.18% (n = 200,000); AID 861; in the data active = inhibition above about 25%;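 also: 0% = vehicle and 100% = reference inhibitor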
# Target sequence (O00206 whole entry, looked up): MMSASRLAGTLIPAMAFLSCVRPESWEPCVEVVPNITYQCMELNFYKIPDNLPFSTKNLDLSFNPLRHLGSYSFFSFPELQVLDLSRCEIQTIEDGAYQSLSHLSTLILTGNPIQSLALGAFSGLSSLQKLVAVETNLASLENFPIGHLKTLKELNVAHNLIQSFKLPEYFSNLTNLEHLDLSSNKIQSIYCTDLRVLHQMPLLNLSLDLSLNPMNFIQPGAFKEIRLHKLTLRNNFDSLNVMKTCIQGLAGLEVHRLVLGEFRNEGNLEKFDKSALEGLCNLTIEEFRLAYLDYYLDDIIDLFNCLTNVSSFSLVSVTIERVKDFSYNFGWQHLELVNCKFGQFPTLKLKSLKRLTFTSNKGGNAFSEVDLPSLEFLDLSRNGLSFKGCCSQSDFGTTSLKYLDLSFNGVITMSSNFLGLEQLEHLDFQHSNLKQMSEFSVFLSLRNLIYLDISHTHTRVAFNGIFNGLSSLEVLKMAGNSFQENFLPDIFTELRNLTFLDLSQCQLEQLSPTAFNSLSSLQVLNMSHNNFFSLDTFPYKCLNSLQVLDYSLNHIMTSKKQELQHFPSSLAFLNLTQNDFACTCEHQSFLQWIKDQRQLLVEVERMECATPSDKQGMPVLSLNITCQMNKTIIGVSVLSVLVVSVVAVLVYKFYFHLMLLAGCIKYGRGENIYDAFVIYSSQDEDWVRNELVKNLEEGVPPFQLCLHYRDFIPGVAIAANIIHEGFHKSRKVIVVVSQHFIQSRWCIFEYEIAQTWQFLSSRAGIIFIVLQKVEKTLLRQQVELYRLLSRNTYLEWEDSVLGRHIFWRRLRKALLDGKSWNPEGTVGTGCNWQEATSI
# Target sequence (Q99836 whole entry, looked up): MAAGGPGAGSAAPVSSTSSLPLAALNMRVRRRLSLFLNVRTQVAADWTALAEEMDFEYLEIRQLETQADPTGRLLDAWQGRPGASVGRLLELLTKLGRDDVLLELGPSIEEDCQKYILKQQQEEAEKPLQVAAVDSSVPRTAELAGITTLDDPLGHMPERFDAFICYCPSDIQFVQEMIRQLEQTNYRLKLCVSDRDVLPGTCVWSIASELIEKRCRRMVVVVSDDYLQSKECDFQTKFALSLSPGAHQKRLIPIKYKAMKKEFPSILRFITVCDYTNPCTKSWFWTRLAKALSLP
# NOD2-RIPK2 inh: NOD2-RIPK2 protein interaction inhibition; O43353; CHO BLA complementation NOD2-RIPK2, CCF4 ratio; inhibition, % at 4.98 µM; actives 0.38% (n = 360,000); in the data active = inhibition above about 21%;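 also: 0% = vehicle only and 100% = reference blocker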
# MT1-MMP act inh: inhibitors of human MT1-MMP activation. HT1080 RFP-PRO-GFP cells, GFP/RFP ratio fluorescence, overnight; percent of plate control window, DMSO zero. AID 651647. GFP/RFP ratio change, % at 20 µM. actives 0.061% (n = 360,000);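 active = GFP/RFP ratio change of at least 30% with cell ATP level not reduced by more than half and red fluorescence within 50% of control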
#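 Assay system – RFP-PRO-GFP reporter HT1080 cells · Compound dosing – single dose of 20 µM compound, 1% DMSO final · Incubation – overnight compound exposure at 37 °C · Measure – GFP/RFP fluorescence ratio · Benchmarks – DMSO wells and RFP-L50D-GFP cells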
# TLR4-MyD88 conf: TLR4-MyD88 interaction inhibition confirmed; actives 50% (n = 350); HeLa CL3-4 BLA complementation, CCF4 FRET ratio; inhibition, % at 8.4 µM; shares compounds with TLR4 MyD88 comp;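 active = mean inhibition across three repeat runs above about 25% carried over from the earlier screen, limit read from the data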;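 also: plate controls were DMSO only for no effect and clavulanic acid blocking BLA at full dose for full effect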
# BLA inhibitor ct: inhibits beta-lactamase activity, counter-screen to TLR4-MyD88 binding inhibitors; shares compounds with TLR4 MyD88 comp; AID 1237; actives 63% (n = 350); HeLa BLA reporter, CCF4 FRET ratio; inhibition, % at 8.4 µM;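 active = mean inhibition over three repeats above about 26% taken from the earlier screen, limit read from the data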;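 also: HeLa cells stably expressing beta-lactamase reporter as counterscreen for TLR4-MyD88 inhibitors; 0% = DMSO and 100% = clavulanic acid full inhibition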
# Starred values were filed as active, the others as inactive; / = no result shown. Only some compounds are listed: those with a hit (about 0.99% of all), similar ones and a draw of the others.
SMILES,SKN-1 block,TLR9-MyD88 inh,TLR4 MyD88 comp,NOD2-RIPK2 inh,MT1-MMP act inh,others
Cc1cc(/C=C2\Sc3ccccc3N2C)cc(C)[n+]1CC1CCCO1 (stereo not drawn),4.5,/,36.4*,-0.3,-149.8,TLR4-MyD88 conf=22.6;BLA inhibitor ct=41.1*
COc1cc2c3nnc(-c4ccc(F)cc4)c-3cn(Cc3cccc(F)c3)c2cc1OC,-3.5,-4.9,25.6*,-9.1,-149.8,TLR4-MyD88 conf=15.9;BLA inhibitor ct=49.9*
COc1cccc(OC)c1C(=O)Nc1ccc2c(c1)Cc1ccccc1-2,3.2,0.0,-3.8,2.1,-2.9,
O=C(Cn1ncc(Cl)c(Cl)c1=O)N1CCc2ccccc21,1.7,14.2,27.0*,20.8,-14.6,TLR4-MyD88 conf=24.4;BLA inhibitor ct=4.7
CC(C)(C)C(=O)Nc1ccc(Sc2ccc([N+](=O)[O-])cc2)cc1,9.7,-11.2,-3.3,-7.8,/,
CCCCCCn1c(=O)[nH]c2nc3cc(N)ccc3nc2c1=O,/,/,25.1*,/,/,TLR4-MyD88 conf=29.6*;BLA inhibitor ct=45.3*
COCc1cc(C)nc(SCC(=O)Nc2ccc3[nH]c(=O)[nH]c3c2)c1C#N,7.3,-9.7,/,-12.3,5.7,
COc1cccc(NC(=O)CSc2nnc(NC(=O)c3ccco3)s2)c1,-9.7,-5.5,/,-5.2,-2.3,
COc1ccc(CC(=O)Nc2cc(C)ccc2O)cc1OC,-0.8,-5.5,/,-8.8,7.0,
CCCn1c(=O)cc(N)n(-c2ccc(OC(F)(F)F)cc2)c1=O,0.8,15.5,/,2.1,-1.8,
CCCC1Cc2nc(N3CCCCC3)c(C#N)cc2CO1 (stereo not drawn),20.4,4.8,25.8*,-2.8,9.3,TLR4-MyD88 conf=-11.4;BLA inhibitor ct=6.2
Cc1cc(C)c(C(=O)COC(=O)c2cccc(S(=O)(=O)N3CCOCC3)c2)cc1C,0.8,-8.7,/,-7.3,-2.2,
Cc1ccc(S(=O)(=O)c2cc3ccccc3oc2=O)cc1,8.0,-3.8,5.8,3.4,-0.3,
CC(CCc1ccco1)NC(=O)CSc1cc(=O)n(C)c2ccccc12 (stereo not drawn),37.1*,9.4,11.2,-2.0,-1.0,
CN1C(=O)/C(=C\c2ccccc2OCc2ccccc2)SC1=S,0.4,-5.2,/,1.3,1.1,
CN1C(=O)C(c2ccccc2[N+](=O)[O-])C(=O)c2ccccc21 (stereo not drawn),20.1,2.1,/,1.0,-1.4,
COc1ccc(COc2cc(-c3cccc(OC)c3)nc3ccc(NC(C)=O)cc23)cc1,7.1,-1.4,-8.9,3.7,8.0,
O=C(NC1CCCCCC1)C1CCN(S(=O)(=O)c2ccccc2)CC1,-1.7,-7.3,5.0,5.1,-1.3,
CCCCn1nc(-c2ccccc2)c2nc3ccccc3nc21,/,/,49.1*,/,/,TLR4-MyD88 conf=46.8*;BLA inhibitor ct=49.5*
CCOC(=O)c1c2ccc(OCC(=O)N/N=C/c3ccc(Cl)cc3)cc2n2ccccc12,/,/,51.6*,/,/,TLR4-MyD88 conf=54.4*;BLA inhibitor ct=34.0*
COc1ccc(-c2nc(C#N)c(NCCN(C)C)o2)cc1,-5.3,-0.8,27.0*,3.6,3.9,TLR4-MyD88 conf=-7.4;BLA inhibitor ct=3.2
O=C1c2cccc3c([N+](=O)[O-])ccc(c23)C(=O)N1c1nccs1,-10.9,79.1*,92.9*,88.7*,-283.5,TLR4-MyD88 conf=91.9*;BLA inhibitor ct=113.9*
CCCCCn1c(=O)c(C(=O)c2ccccc2)nc2ccccc21,12.7,-13.5,4.2,-5.9,0.2,
Cn1nc(-c2ccccc2)c2nc3ccccc3nc21,-88.8,8.6,28.1*,15.7,-81.5,TLR4-MyD88 conf=22.1;BLA inhibitor ct=44.0*
Cc1ccccc1-n1c(SCC(=O)O)nc2sc3c(c2c1=O)CCCC3,35.6*,-5.0,/,-8.4,3.1,
O=[N+]([O-])c1ccc(N/N=C/c2cccnc2)cc1,18.1,-3.4,/,3.5,-13.0,
CN1CCN(CC(=O)Nc2cc(S(=O)(=O)N3CCOCC3)ccc2Cl)CC1,6.2,-0.8,/,7.1,-3.9,
COc1cccc(-c2cc(C(F)(F)F)c3c(N)c(C#N)sc3n2)c1,/,/,27.0*,/,/,TLR4-MyD88 conf=19.8;BLA inhibitor ct=49.0*
O=C(c1c(F)cccc1F)N1CCN=C1SCc1ccccc1,-6.1,3.1,/,0.9,2.0,

# Screening results deposited in PubChem by several laboratories.
